Data taken from ChEMBL document CHEMBL5303300, “EUbOPEN Chemogenomics Library - Multiplex” (2023).
Several values for one entry are separate records, joined by “and”; a condition that tells them apart may be missing. Identical values can stand only once.

Key:
[1] = tested on: Fibroblast; assay: Multiplex assay against human fibroblast; type: toxicity, cell-based; conditions: number of replicates 2
In short: (§1)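 Compound was added to live cells that had been stained at seeding with Hoechst33342, BioTracker Green Microtubule Cytoskeleton Dye, MitoTracker Red and Annexin V Alexa Fluor 680, and imaging followed on a CQ1 microscope at 37°C and 5% CO2. CellPathfinder machine-learning gating divided cells into Hoechst high-intensity objects or normal cells, normal cells into healthy, pyknosed or fragmented nuclei, and pyknosed cells into mitotic or apoptotic. Tubulin, mitochondrial-mass and membrane-permeability phenotypes are per cents of healthy-nucleus cells.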

[2] = tested on: HEK-293T; assay: Multiplex assay against HEK293T; type: toxicity, cell-based; conditions: human, number of replicates 2; in short: as §1
[3] = 24 h, 10 µM, compound concentration 10 uM
[4] = 48 h, 1 µM, compound concentration 1 uM
[5] = 48 h, 10 µM, compound concentration 10 uM
[6] = 12 h, 1 µM, compound concentration 1 uM
[7] = 12 h, 10 µM, compound concentration 10 uM
[8] = 24 h, 1 µM, compound concentration 1 uM

O=C1NC(=NCc2cccs2)SC1=Cc1ccc2ncccc2c1
Population Normal (%) [1, 3]: 100% and 99% | Population Pyknosed Nuclei (%) [1, 3]: 6% and 12% | Population Tubulin-Different-Phenotype (%) [1, 3]: 26% and 23% | Total Cell Count [1, 3]: 191 and 241 | Population Apoptotic (%) [1, 4]: 65% and 75% | Population Fragmented Nuclei (%) [1, 4]: 17% and 14% | Population Healthy Nuclei (%) [1, 4]: 65% and 68% | Population Hoechst High Intensity Objects (%) [1, 4]: 0% | Population Membrane Permeable-Phenotype (%) [1, 4]: 2% and 3% | Population Mitochondria Different-Phenotype (%) [1, 4]: 0% | Population Mitotic Cells (%) [1, 4]: 34% and 25% | Population Normal (%) [1, 4]: 99% and 100% | Population Pyknosed Nuclei (%) [1, 4]: 17% | Population Tubulin-Different-Phenotype (%) [1, 4]: 10% and 6% | Total Cell Count [1, 4]: 185 and 211 | Population Apoptotic (%) [1, 5]: 73% and 62% | Population Fragmented Nuclei (%) [1, 5]: 15% and 11% | Population Healthy Nuclei (%) [1, 5]: 77% and 76% | Population Hoechst High Intensity Objects (%) [1, 5]: 0% | Population Membrane Permeable-Phenotype (%) [1, 5]: 0% | Population Mitochondria Different-Phenotype (%) [1, 5]: 0% and 2% | Population Mitotic Cells (%) [1, 5]: 26% and 37% | Population Normal (%) [1, 5]: 100% | Population Pyknosed Nuclei (%) [1, 5]: 7% and 11% | Population Tubulin-Different-Phenotype (%) [1, 5]: 30% and 28% | Total Cell Count [1, 5]: 201 and 239 | Population Apoptotic (%) [2, 6]: 54% and 38% | Population Fragmented Nuclei (%) [2, 6]: 6% and 4% | Population Healthy Nuclei (%) [2, 6]: 78% and 85% | Population Hoechst High Intensity Objects (%) [2, 6]: 8% and 7% | Population Membrane Permeable-Phenotype (%) [2, 6]: 4% and 2% | Population Mitochondria Different-Phenotype (%) [2, 6]: 15% and 9% | Population Mitotic Cells (%) [2, 6]: 45% and 61% | Population Normal (%) [2, 6]: 91% and 92% | Population Pyknosed Nuclei (%) [2, 6]: 15% and 10% | Population Tubulin-Different-Phenotype (%) [2, 6]: 46% and 45% | Total Cell Count [2, 6]: 632 and 733 | Population Apoptotic (%) [2, 7]: 54% and 69% | Population Fragmented Nuclei (%) [2, 7]: 1% and 2% | Population Healthy Nuclei (%) [2, 7]: 90% and 92% | Population Hoechst High Intensity Objects (%) [2, 7]: 3% and 6% | Population Membrane Permeable-Phenotype (%) [2, 7]: 4% | Population Mitochondria Different-Phenotype (%) [2, 7]: 21% and 19% | Population Mitotic Cells (%) [2, 7]: 45% and 30% | Population Normal (%) [2, 7]: 96% and 93% | Population Pyknosed Nuclei (%) [2, 7]: 7% and 5% | Population Tubulin-Different-Phenotype (%) [2, 7]: 78% and 72% | Total Cell Count [2, 7]: 644 and 684 | Population Apoptotic (%) [2, 8]: 40% and 31% | Population Fragmented Nuclei (%) [2, 8]: 6% and 4% | Population Healthy Nuclei (%) [2, 8]: 84% and 89% | Population Hoechst High Intensity Objects (%) [2, 8]: 8% | Population Membrane Permeable-Phenotype (%) [2, 8]: 3% and 2% | Population Mitochondria Different-Phenotype (%) [2, 8]: 3% and 5% | Population Mitotic Cells (%) [2, 8]: 59% and 68% | Population Normal (%) [2, 8]: 91% | Population Pyknosed Nuclei (%) [2, 8]: 9% and 6% | Population Tubulin-Different-Phenotype (%) [2, 8]: 19% and 30% | Total Cell Count [2, 8]: 1066 and 1062 | Population Apoptotic (%) [2, 3]: 63% and 77% | Population Fragmented Nuclei (%) [2, 3]: 2% | Population Healthy Nuclei (%) [2, 3]: 91% and 93% | Population Hoechst High Intensity Objects (%) [2, 3]: 6% and 5% | Population Membrane Permeable-Phenotype (%) [2, 3]: 2% and 1% | Population Mitochondria Different-Phenotype (%) [2, 3]: 9% and 12% | Population Mitotic Cells (%) [2, 3]: 36% and 22% | Population Normal (%) [2, 3]: 93% and 94% | Population Pyknosed Nuclei (%) [2, 3]: 5% and 4% | Population Tubulin-Different-Phenotype (%) [2, 3]: 57% and 55% | Total Cell Count [2, 3]: 699 and 690 | Population Apoptotic (%) [2, 4]: 14% and 11% | Population Fragmented Nuclei (%) [2, 4]: 16% and 10% | Population Healthy Nuclei (%) [2, 4]: 80% and 86% | Population Hoechst High Intensity Objects (%) [2, 4]: 9% and 10% | Population Membrane Permeable-Phenotype (%) [2, 4]: 5% | Population Mitochondria Different-Phenotype (%) [2, 4]: 0% and 1% | Population Mitotic Cells (%) [2, 4]: 85% and 88% | Population Normal (%) [2, 4]: 90% and 89% | Population Pyknosed Nuclei (%) [2, 4]: 3% | Population Tubulin-Different-Phenotype (%) [2, 4]: 9% and 14% | Total Cell Count [2, 4]: 2821 and 2321 | Population Apoptotic (%) [2, 5]: 45% and 59% | Population Fragmented Nuclei (%) [2, 5]: 8% and 7% | Population Healthy Nuclei (%) [2, 5]: 87% and 89% | Population Hoechst High Intensity Objects (%) [2, 5]: 8% and 7% | Population Membrane Permeable-Phenotype (%) [2, 5]: 2% and 0% | Population Mitochondria Different-Phenotype (%) [2, 5]: 3% and 5% | Population Mitotic Cells (%) [2, 5]: 54% and 40% | Population Normal (%) [2, 5]: 91% and 92% | Population Pyknosed Nuclei (%) [2, 5]: 3% | Population Tubulin-Different-Phenotype (%) [2, 5]: 21% and 26% | Total Cell Count [2, 5]: 740 and 737
